Activity calls are given as the source filed them. The rule behind the calls is not given here.
Experiments:
Mus musculus [1] = experiment: Antinociceptive activity in Kunming mouse model of acetic-acid-induced writhing assessed as inhibition of writhing numbers at 0.2 mg/kg measured for 30 mins relative to control; type: functional; conditions: 0.5 h
In short: (§1)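 Acetic-acid-induced writhing model in Kunming mice (10 per group); doses 0.2, 1.0 and 5.0 mg/kg; vehicle-treated and morphine positive-control groups; inhibition of writhing relative to vehicle; mean ± SEM; one-way ANOVA with Bonferroni test. Animal work approved by institutional ethics committee.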

A549 = experiment: Cytotoxicity against human A549 cells at 40 uM after 48 hrs by MTT assay; type: functional, cell-based
[2] = molecular target: T1, Tyrosine-protein phosphatase non-receptor type 1 (Homo sapiens) (UniProt P18031); experiment: Inhibition of recombinant human PTP1B at 40 uM using pNPP as substrate preincubated for 10 mins followed by substrate addition and measured after 30 mins at 5 mins time interval for 30 mins
T1 sequence (whole entry): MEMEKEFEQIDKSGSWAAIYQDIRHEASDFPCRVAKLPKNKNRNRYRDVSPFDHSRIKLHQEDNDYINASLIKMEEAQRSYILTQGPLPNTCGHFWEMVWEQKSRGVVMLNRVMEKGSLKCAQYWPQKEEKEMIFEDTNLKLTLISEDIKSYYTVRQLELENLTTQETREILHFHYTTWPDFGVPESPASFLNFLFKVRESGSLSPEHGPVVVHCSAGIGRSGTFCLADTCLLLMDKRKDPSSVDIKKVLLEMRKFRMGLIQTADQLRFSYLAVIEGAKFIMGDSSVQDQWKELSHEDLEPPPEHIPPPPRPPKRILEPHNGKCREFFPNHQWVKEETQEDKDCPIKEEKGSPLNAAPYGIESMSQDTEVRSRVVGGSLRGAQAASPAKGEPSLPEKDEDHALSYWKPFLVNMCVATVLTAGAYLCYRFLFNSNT

RAW264.7 = experiment: Anti-inflammatory activity in mouse RAW264.7 cells assessed as inhibition of LPS-induced NO production at 40 uM; type: functional, cell-based
Mus musculus [3] = experiment: Antinociceptive activity in Kunming mouse model of acetic-acid-induced writhing assessed as inhibition of writhing numbers at 5 mg/kg measured for 30 mins relative to control; type: functional; conditions: 0.5 h; in short: as §1
Mus musculus [4] = experiment: Antinociceptive activity in Kunming mouse model of acetic-acid-induced writhing assessed as inhibition of writhing numbers at 1 mg/kg measured for 30 mins relative to control; type: functional; conditions: 0.5 h; in short: as §1
MCF7 = experiment: Cytotoxicity against human MCF7 cells at 40 uM after 48 hrs by MTT assay; type: functional, cell-based
HL-60 = experiment: Cytotoxicity against human HL60 cells at 40 uM after 48 hrs by MTT assay; type: functional, cell-based
SW480 = experiment: Cytotoxicity against human SW480 cells at 40 uM after 48 hrs by MTT assay; type: functional, cell-based
SMMC-7721 = experiment: Cytotoxicity against human SMMC7721 cells at 40 uM after 48 hrs by MTT assay; type: functional, cell-based

inhibition [2]: inactive
SMILES: C=C1[C@H]2C[C@H](O[C@@H]3O[C@H](CO)[C@@H](O)[C@H](O)[C@H]3O)C(C)(C)[C@]2(O)CC[C@@]23C[C@@H](CC[C@@H]12)[C@](C)(O)C3
inhibition in vivo at 0.2 mg/kg (Mus musculus [1]): 46.1%
Activity (A549): inactive
inhibition (RAW264.7): inactive
inhibition in vivo at 5 mg/kg (Mus musculus [3]): 82.3%
inhibition in vivo at 1 mg/kg (Mus musculus [4]): 58.7%
Activity (MCF7): inactive
Activity (HL-60): inactive
Activity (SW480): inactive
Activity (SMMC-7721): inactive
